Source: PMC4059944 (Nature, 2014)
“And” between values parts separate entries of the source, which are not always exact repeats. Equal values may be shown once. Ends that are not written are not given here.

T1: Ctf4 N-terminal deletion (Ctf4CTD, aa 461-927) (S. cerevisiae, UniProt Q01454 461-927)
T1 sequence: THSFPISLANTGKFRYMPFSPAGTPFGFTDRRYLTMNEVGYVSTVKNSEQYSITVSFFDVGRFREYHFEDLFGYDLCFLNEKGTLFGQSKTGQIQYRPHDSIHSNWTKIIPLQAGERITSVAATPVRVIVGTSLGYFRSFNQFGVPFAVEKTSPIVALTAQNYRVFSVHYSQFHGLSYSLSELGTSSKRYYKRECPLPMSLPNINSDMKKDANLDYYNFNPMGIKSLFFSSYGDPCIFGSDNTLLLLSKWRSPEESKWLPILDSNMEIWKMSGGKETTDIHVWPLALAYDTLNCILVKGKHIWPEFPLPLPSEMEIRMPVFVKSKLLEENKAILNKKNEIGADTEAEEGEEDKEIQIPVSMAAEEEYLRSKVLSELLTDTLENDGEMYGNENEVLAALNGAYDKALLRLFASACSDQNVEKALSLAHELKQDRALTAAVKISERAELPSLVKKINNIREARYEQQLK

T2: fluorescein-labelled yeast Sld5 peptide (1-19) (S. cerevisiae)
T2 peptide: fluorescein-MDINIDDILAELDKETTAV

B1: GINSPsf1ΔC (Strep III-tagged, for electron microscopy) (complex)
chain 1: MGYYDIDDVLADGTEFPCKFQYDIPGLGYLENNPGRPITKNTKLSLPLWLARILAIVGGDEALVDEEPVPFVELLPPDMFSTKVMNAIKTDPVALDLHSINSHFFSLAIKWIMLFSEKELANVVSELLLQRAQELNHHASSLSIDLNADSTGKNSANTNIATSTFLLKLEEMEKEIYKKSHESYKDTKRWMFKK
chain 2: MYGDLGNKLVLEAKRTKQLYARSNQDVNLPMYHEDIIRNILKEVSNLRKNTEYLKEQQQLGMLDDKVAKCQYFVTLLCMERNKRCLLAYQRLRTDILDSMAWNNNGLDLMSSITFSQQDTNNLSHQEQEYLKEYCDLITDLKSGDLVDIDLSGSLVPPSDVFID
chain 3: MSLPAHLQQTFSPEEIQFIVENEPIKIFPRITTRQKIRGDDRGTGNHTRWQLITTDDKALNNMVAMRSTEVVLWIALLLKQQSKCSIVAPQWLTTKELDRKIQYEKTHPDRFSELPWNWLVLARILFNKAKDDFHDPIHELRGKIQDLREIRQIKVLKGLKYLNESHLQLDNLSLLEINELRPFITEIMDKLREIHTASLTAGTENDEEEFNI
chain 4: MDINIDDILAELDKETTAVDSTKITQGSSSTTHRDANTIVGSSLDLNDKTQIYVSPQQDFSDLMKSWKNERCSPELLPYPHQLMKRLLNRISMQSQLIENISMGFLDMQNASNANPPMPNESKLPLLCMETELERLKFVIRSYIRCRLSKIDKFSLYLRQLNEDENSLISLTDLLSKDEIKYHDTHSLIWLKLVNDSILKYMPEELQAINDTEGSVNMIDEPDWNKFVFIHVNGPPDGKWNEDPLLQENEFGKPCYTVTIPDLKEEVELTIGSIYVMRYEVIRDLLRDDKVALI
B2: Ctf4CTD (yeast Ctf4 amino acids 471 to 927) (domain or fragment)
chain: TGKFRYMPFSPAGTPFGFTDRRYLTMNEVGYVSTVKNSEQYSITVSFFDVGRFREYHFEDLFGYDLCFLNEKGTLFGQSKTGQIQYRPHDSIHSNWTKIIPLQAGERITSVAATPVRVIVGTSLGYFRSFNQFGVPFAVEKTSPIVALTAQNYRVFSVHYSQFHGLSYSLSELGTSSKRYYKRECPLPMSLPNINSDMKKDANLDYYNFNPMGIKSLFFSSYGDPCIFGSDNTLLLLSKWRSPEESKWLPILDSNMEIWKMSGGKETTDIHVWPLALAYDTLNCILVKGKHIWPEFPLPLPSEMEIRMPVFVKSKLLEENKAILNKKNEIGADTEAEEGEEDKEIQIPVSMAAEEEYLRSKVLSELLTDTLENDGEMYGNENEVLAALNGAYDKALLRLFASACSDQNVEKALSLAHELKQDRALTAAVKISERAELPSLVKKINNIREARYEQQLK

Assays:
Ctf4CTD = experiment: Analytical gel filtration of Ctf4CTD - GINS; type: binding, yeast (S. cerevisiae); details: Superdex S200, 20 mM HEPES pH 7.2, 140 mM KCl, full-length or N-terminally truncated Sld5
[1] = target: T1, Ctf4 N-terminal deletion (Ctf4CTD, aa …); experiment: negative-stain single-particle electron microscopy
SEC-MALS = target: the molecule itself; experiment: SEC-MALS
[2] = Native mass spectrometry, oligomeric state; type: physicochemical, yeast (S. cerevisiae); details: nano-electrospray, 500 mM ammonium acetate
[3] = Multi-angle laser scattering; type: physicochemical, yeast (S. cerevisiae); details: size exclusion chromatography - MALS
Outline: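 Recombinant His-tagged full-length yeast Ctf4, expressed in E. coli BL21(DE3)-CodonPlus (1 mM IPTG, 37°C, 2 h), purified by Ni-NTA, Mono Q ion exchange and Superdex 200 gel filtration. About 100 μg loaded onto an HPLC size-exclusion column equilibrated in 150 mM NaCl, 20 mM Tris pH 8.0, 1 mM DTT. Eluate read by 8-angle light scattering and refractive index detectors.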

[4] = target: T2, fluorescein-labelled yeast Sld5 peptide …; experiment: fluorescence polarisation

Molecule | Ctf4 - GINS interaction (Ctf4CTD) | stoichiometry N [1] | stoichiometry N (SEC-MALS) | oligomeric state in solution (native mass spectrometry) [2] | oligomeric state in solution (MALS) [3] | fold tighter association than the Pol1 motif [4] [fold]
B1 | dependent upon the unstructured tail at the N-terminus of the Sld5 subunit of GINS | 1 copies of GINS per Ctf4CTD trimer and 2 copies of GINS per Ctf4CTD trimer and 3 copies of GINS per Ctf4CTD trimer |  |  |  | 
B2 |  |  | 3 | stable trimer in solution | stable trimer in solution | ~5
